Results on 47 compounds are retold here after ChEMBL document CHEMBL1152901, “The synthesis and biological evaluation of para-substituted phenolic N-alkyl carbamates as endocannabinoid hydrolyzing enzyme inhibitors” (Eur J Med Chem, 2009).

Assay [1] has as its target T1, Fatty-acid amide hydrolase 1 (Rattus norvegicus, UniProt P97612).
T1 sequence (P97612 whole entry): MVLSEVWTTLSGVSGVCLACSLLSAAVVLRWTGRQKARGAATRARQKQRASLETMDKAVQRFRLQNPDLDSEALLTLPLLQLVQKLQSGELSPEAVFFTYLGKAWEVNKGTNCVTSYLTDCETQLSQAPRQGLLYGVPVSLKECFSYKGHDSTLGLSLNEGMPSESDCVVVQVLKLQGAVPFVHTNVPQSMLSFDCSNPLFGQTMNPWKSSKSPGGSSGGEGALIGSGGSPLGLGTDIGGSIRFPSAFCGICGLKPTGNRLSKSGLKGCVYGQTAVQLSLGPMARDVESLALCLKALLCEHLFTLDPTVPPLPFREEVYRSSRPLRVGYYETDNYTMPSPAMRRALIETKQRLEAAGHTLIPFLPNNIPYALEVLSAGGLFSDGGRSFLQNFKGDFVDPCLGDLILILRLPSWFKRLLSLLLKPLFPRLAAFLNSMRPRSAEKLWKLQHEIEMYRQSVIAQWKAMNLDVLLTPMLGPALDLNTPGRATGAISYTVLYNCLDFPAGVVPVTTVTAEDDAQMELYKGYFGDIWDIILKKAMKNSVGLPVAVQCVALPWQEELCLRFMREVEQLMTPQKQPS
In words: Inhibition of FAAH in Wistar rat cerebral membrane by liquid scintillation counting. The class given is cell membranes. Summed up: (§1)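 Rat brain homogenate (10,000g supernatant from male Wistar forebrain, 8 weeks old), 18 µg protein, preincubated with inhibitor in DMSO (≤5% v/v) for 10 min at 37 °C in 0.1 M potassium phosphate pH 7.4 with 0.5% fatty-acid-free BSA. Then 2 µM AEA carrying [ethanolamine-1-3H]AEA is added for 10 min at 37 °C. The reaction is stopped with ethyl acetate and aqueous [3H]ethanolamine is counted. IC50 comes from a variable-slope sigmoidal fit, three experiments in duplicate; single-point values are the mean of two experiments in duplicate.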

The target of the next assay is T2, Monoglyceride lipase (Rattus norvegicus, UniProt Q8R431).
T2 sequence (Q8R431 whole entry): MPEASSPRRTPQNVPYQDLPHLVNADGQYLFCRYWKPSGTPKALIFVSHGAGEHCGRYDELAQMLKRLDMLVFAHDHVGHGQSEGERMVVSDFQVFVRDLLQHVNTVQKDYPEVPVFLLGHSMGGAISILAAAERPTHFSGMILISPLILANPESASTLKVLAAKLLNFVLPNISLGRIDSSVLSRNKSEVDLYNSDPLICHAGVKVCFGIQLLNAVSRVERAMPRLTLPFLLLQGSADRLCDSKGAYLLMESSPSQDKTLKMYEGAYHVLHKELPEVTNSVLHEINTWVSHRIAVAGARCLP
The experiment in a line: Inhibition of MGL in Wistar rat cerebral membrane by HPLC. The class given is cell membranes. The gist of the method: (§2)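 Incubation is 90 min at 25 °C with 5 µg protein, 50 µM 2-AG, 100 mM NaCl and 5 mM MgCl2. The reaction is stopped with acidified acetonitrile (pH 3.0). 2-AG, 1(3)-AG and arachidonic acid are quantified by reversed-phase HPLC with UV at 211 nm. IC50 comes from a variable-slope fit, three experiments in duplicate; percentages are the mean of two in duplicate.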

Assay [2] deals with Monoglyceride lipase (Homo sapiens) (UniProt Q99685). In words: Inhibition of MGL in human recombinant MGL.
Assay [3] deals with T3, Fatty-acid amide hydrolase 1 (Rattus norvegicus) (UniProt P97612).
T3 sequence (whole entry): T1 sequence (P97612 whole entry)
The experiment in a line: Inhibition of FAAH in Wistar rat cerebral membrane at 0.1 uM by liquid scintillation counting. Type of assay: cell membranes. The gist of the method:
as §1

For assay [4], the target named is T4, Monoglyceride lipase (Rattus norvegicus) (UniProt Q8R431).
T4 sequence (whole entry): T2 sequence (Q8R431 whole entry)
The experiment in a line: Inhibition of MGL in Wistar rat cerebral membrane assessed as residual activity at 1 mM by HPLC; values are per cent of control.

Assay [5] deals with T4, Monoglyceride lipase (Rattus norvegicus). The experiment in a line: Inhibition of MGL in Wistar rat cerebral membrane at 100 uM by HPLC. Type of assay: cell membranes. Summed up: as §2
In assay [6] the target is Monoglyceride lipase (Rattus norvegicus) (UniProt Q8R431). In words: Inhibition of MGL 2-AG hydrolysis in rat cerebellar membranes by liquid scintillation counting.
The target in assay [7] is T4, Monoglyceride lipase (Rattus norvegicus). In words: Inhibition of MGL in Wistar rat cerebral membrane at 1 mM by HPLC. The class given is cell membranes. The gist of the method: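 Rat cerebellar membranes were prepared by sucrose homogenisation, differential centrifugation and washing. […] Reactions were stopped with acidified acetonitrile (pH 3.0). 2-AG, 1(3)-AG and arachidonic acid were quantified by reversed-phase HPLC (UV 211 nm peak areas). Remaining activity is reported.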

The target in assay [8] is T5, Monoglyceride lipase (Homo sapiens) (UniProt Q99685).
T5 sequence (whole entry): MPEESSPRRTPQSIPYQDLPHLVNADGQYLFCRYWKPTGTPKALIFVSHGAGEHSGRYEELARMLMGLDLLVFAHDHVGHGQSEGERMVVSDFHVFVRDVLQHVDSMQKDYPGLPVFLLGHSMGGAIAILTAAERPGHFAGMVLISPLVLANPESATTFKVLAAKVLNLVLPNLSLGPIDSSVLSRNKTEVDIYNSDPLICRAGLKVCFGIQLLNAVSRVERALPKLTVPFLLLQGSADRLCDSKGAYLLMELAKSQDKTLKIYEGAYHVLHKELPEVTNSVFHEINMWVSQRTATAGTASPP
In words: Irreversible inhibition of human MGL at 0.3 uM by liquid scintillation counting. Summed up:
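Reversibility was tested on human recombinant MGL. The enzyme was preincubated with inhibitor at 50-fold the activity-assay enzyme level, then diluted […] into Tris-HCl pH 7.4/EDTA buffer with 50 μM 2-OG including [³H]2-OG. Samples taken at 0–60 min were stopped with cold ethyl acetate, and aqueous [³H]glycerol was counted by liquid scintillation. Activity was compared with DMSO vehicle over three independent experiments in duplicate.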

Assay [9] addresses T1, Fatty-acid amide hydrolase 1. In words: Inhibition of FAAH-mediated anandamide hydrolysis in rat brain membrane. Type of assay: cell membranes.
For assay [10], the target named is T4, Monoglyceride lipase (Rattus norvegicus). The experiment in a line: Inhibition of MGL in Wistar rat cerebral membrane at 30 uM by HPLC. The class given is cell membranes. Summed up: as §2
For assay [11] the target is unchanged. The conditions noted are these: Wistar, 100 uM.

SMILES strings stand for the structures. Active and inactive are the calls of the source. The rule behind the calls is not given here.

Regarding `CCCCCCNC(=O)Oc1ccc(C(=O)OC)cc1OC`, the IC50 – broadly, the midpoint of a concentration-inhibition curve – in [1] worked out at 5.5 nM. On to `Cc1ccccc1CNC(=O)Oc1ccc(C2=NCCS2)cc1`, for which the half-maximal inhibitory concentration (IC50) against Monoglyceride lipase was 46000 nM; in assay [1], 62 nM.

On Monoglyceride lipase, `CCCCCCCCCCCCNC(=O)Oc1ccc(C(=O)OC)cc1` gave an IC50 of 2800 nM. Consider `Cc1ccc(CNC(=O)Oc2ccc(C3=NCCS3)cc2)cc1`, for which the values for the IC50 (at Monoglyceride lipase; in [1]) were 94000 nM and 280 nM, respectively.

Regarding `CCCCCCCCCCCCNC(=O)Oc1ccccc1-c1csnn1`, the IC50 in [2] was determined as 18000 nM; in assay [1], 50 nM. On to `CCCCNC(=O)Oc1ccc(OC)cc1`, for which the inhibition (in general, the relative decrease from the control value, in per cent) in assay [3] was found to be 5%. As for `CCCCNC(=O)Oc1ccc(C2=NCCO2)cc1`, the IC50 on Monoglyceride lipase turned out to be 34000 nM; in [1], 120 nM. Take `COc1ccc(CNC(=O)Oc2ccc(C3=NCCS3)cc2)cc1`: the IC50 at Monoglyceride lipase worked out at 46000 nM; in assay [1], 320 nM. Also, the residual activity (usually the activity still measured, relative to the control) in assay [4] amounted to 21%. `O=C(Nc1ccc([N+](=O)[O-])cc1)OC1CCCCC1` displayed an inhibition in assay [3] of 9%. Further, the inhibition entry in assay [5] was “inactive”. Compound `CCCCNC(=O)Oc1ccc(C(=O)OC)cc1` had an inhibition in [3] of 35%. As for `CCCCCCNC(=O)Oc1ccc(-c2csnn2)cc1`, the IC50 was 11000 nM against Monoglyceride lipase and 19 nM in assay [1]. Consider `CCCNC(=O)Oc1ccc(C2=NCCS2)cc1`, for which the IC50 against Monoglyceride lipase came to 46000 nM; in [1], 1700 nM. Besides, in assay [4], the residual activity was determined as 6%. Consider `O=C(NC1CCCCC1)Oc1ccc([N+](=O)[O-])cc1`, for which, on Monoglyceride lipase, 19000 nM corresponded to half-maximal inhibition (IC50). In addition, the inhibition in assay [3] was determined as 25%. On to `CCNC(=O)Oc1ccc(C2=NCCS2)cc1`, for which the IC50 stood at 102000 nM on Monoglyceride lipase and 15000 nM in assay [1]. The residual activity in assay [4] stood at 12%. For `CCCCCCNC(=O)Oc1ccc(C2=NCCS2)cc1`, the IC50 in assay [1] is 8.2 nM. `CCCCCCCCCCCCNC(=O)Oc1ccccc1` gave an inhibition in assay [5] of 36%. For `O=C(NCc1ccccc1)Oc1ccc(C2=NCCS2)cc1`, the results for the IC50 (at Monoglyceride lipase; in assay [1]) were 42000 nM and 290 nM, respectively. As for `Cc1ccccc1CNC(=O)Oc1ccc(C2=NCCO2)cc1`, the figures for the IC50 (on Monoglyceride lipase; in [1]) were 35000 nM and 34 nM, respectively. The residual activity in assay [4] stood at 12%.

`CCCCC/C=C\C/C=C\C/C=C\C/C=C\CCCCN1C(=O)C=CC1=O`: the IC50 in assay [6] was 140 nM.

Regarding `O=C(NC1CCCCC1)Oc1ccc(C2=NCCS2)cc1`, the values for the IC50 (against Monoglyceride lipase; in assay [1]) were 27000 nM and 100 nM, respectively. On to `CCCCCCNC(=O)Oc1c(C(C)(C)C)cc(C(=O)OC)cc1C(C)(C)C`, for which the inhibition in [3] came out at 4%. Still for that read-out and setting: next, `CCCCNC(=O)Oc1ccc([N+](=O)[O-])cc1`: 16%. `Cc1ccc(CNC(=O)Oc2ccc(C3=NCCO3)cc2)cc1`: the IC50 on Monoglyceride lipase came out at 125000 nM; in assay [1], 180 nM. Besides, in assay [4], the residual activity was 6%. As to `CCCCCCCCCCCCNC(=O)Oc1ccc(C2=NCCS2)cc1`, half-maximal inhibition in assay [1] (IC50) required 6.3 nM. Regarding `CCCCCCNC(=O)Oc1ccc(Br)cc1`, the residual activity in [4] stood at 16%. Turning to `CCCCCCNC(=O)Nc1ccc(-c2csnn2)cc1`, the inhibition in assay [3] was 9%. For the same compound, the inhibition result in assay [5] was “inactive”. Turning to `O=C(NCc1ccccc1)Oc1ccc(-c2csnn2)cc1`, the residual activity in assay [4] came to 22%. The IC50 in assay [1] was determined as 44 nM.

On to `CC(C)(C)NC(=O)Oc1ccc(C2=NCCS2)cc1`, for which, in [1], the IC50 was 7000 nM. The inhibition result in [5] was “inactive”.

In the case of `CCCCCCNC(=O)Oc1ccc(C(=O)OC)cc1C`, the IC50 in assay [1] was found to be 55 nM. Same read-out and setting: with `O=C(NC1CCCC1)Oc1ccc(-c2csnn2)cc1` the figure was 20 nM. In assay [1], `O=C(NC1CCCCC1)Oc1ccc(-c2csnn2)cc1` returned an IC50 of 21 nM. The inhibition in [5] was determined as 28%.

As to `O=C(NC1CCCC1)Oc1ccc(C2=NCCO2)cc1`, the IC50 at Monoglyceride lipase was found to be 11000 nM; in assay [1], 100 nM. Besides, the residual activity in [4] was 21%.

The compound `CCCCCCNC(=O)Oc1ccccc1` came in with an inhibition in assay [5] of 41%.

`NC(=O)c1cccc(-c2cccc(OC(=O)NC3CCCCC3)c2)c1` showed an inhibition in [7] of 30%. Further, in [8], the outcome was Active. Consider `CCCCCCNC(=O)Oc1ccc(C(=O)OC)cc1I`, for which the midpoint of inhibition in [1], the IC50, lay at 24 nM.

Regarding `O=C(Nc1ccc(-c2ccccc2)cc1)OC1CCCCC1`, the values for the IC50 in assay [9] and in [1] were 17000 nM and 108000 nM, respectively. Turning to `CCCCNC(=O)Oc1cccc(-c2csnn2)c1`, the IC50 in assay [1] stood at 6.9 nM.

Take `CCCCCCCCCCCCNC(=O)Oc1cccc(-c2csnn2)c1`: the inhibition in [10] amounted to 57%. Further, in [4], the residual activity was 13%. In addition, the half-maximal inhibitory concentration (IC50) in assay [1] stood at 0.24 nM. As to `O=C(NCCc1ccccc1)Oc1ccc(C2=NCCS2)cc1`, the IC50 at Monoglyceride lipase turned out to be 28000 nM; in assay [1], 38 nM.

In assay [3], `CCCCNC(=O)Oc1ccc(C#N)cc1` yielded an inhibition of 25%. With `O=C(NC1CCCC1)Oc1ccc(C2=NCCS2)cc1`, the figures for the half-maximal inhibitory concentration (IC50) (at Monoglyceride lipase; in assay [1]) were 11000 nM and 130 nM, respectively. Regarding `CCCCNC(=O)Oc1ccccc1-c1csnn1`, the inhibition entry in assay [3] was “inactive”. Compound `CCCCNC(=O)Oc1ccc(C2=NCCS2)cc1` gave a residual activity in assay [11] of 54%. Moreover, the results for the IC50 (against Monoglyceride lipase; in assay [1]) were 31000 nM and 520 nM, respectively.

`CCCCCCNC(=O)Oc1ccc(C)cc1`: the inhibition in assay [3] came out at 27%. On Monoglyceride lipase, `CCCCCCNC(=O)Oc1ccc(C(=O)OC)cc1` yielded an IC50 of 35000 nM. The compound `COC(=O)c1ccc(OC(=O)NC2CCCCC2)cc1` yielded an IC50 against Monoglyceride lipase of 14000 nM. The compound also had an inhibition in [3] of 41%. As for `CCCCNC(=O)Oc1ccc(-c2csnn2)cc1`, the residual activity in assay [4] was determined as 22%. For the same compound, 160 nM corresponded to half-maximal inhibition in assay [1] (IC50). Besides, the inhibition in assay [5] worked out at 46%.
